Screening data deposited in PubChem by several laboratories.
The list is not random: actives were taken first. Their share in the collection is about 4.6%.
DSG3 Ab inh: inhibitors of pemphigus antibody binding to DSG3, primary screen, biochemical, bead-based, flow cytometry, scFv-GFP. binding (percent of control), % at 10 µM. DSG3-coupled beads, scFv-anti-DSG3-GFP binding; hits give low values. 310,000 tested, 0.48% active;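 active = binding more than 3 SD below its plate's average and above zero; inconclusive = below that plate limit but binding exactly zero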;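 note: hits lower antibody fragment binding to DSG3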
NLRP3 yeast inh: NALP3 inflammasome inhibitors in reconstituted yeast, primary screen, luminescence, uHTS. inhibition, % at 10 µM. Yeast reconstituted NLRP3/ASC/caspase-1, beta-gal luminescence, 24 h. 330,000 tested, 0.39% active;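 active = inhibition of 50% or more; inactive = inhibition below 50%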;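 note: plate controls were induced DMSO wells for no effect and uninduced yeast grown without galactose for full effect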
ALR inh: inhibitors of human ALR sulfhydryl oxidase, primary screen, biochemical, H2O2 detection, HRP-luminol luminescence, single point; 290,000 tested, 3.8% active; inhibition, % (no concentration beside the values); FAD-linked sulfhydryl oxidase ALR (Homo sapiens), P55789; AID 485317, 2010; purified ALR, DTT oxidation;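 active = mean replicate inhibition above about 79%, with every replicate also reaching it, limit read from the data; inconclusive = only one of the two criteria met; inactive = mean below limit and not every replicate reaching it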
Target sequence (P55789 whole entry, looked up): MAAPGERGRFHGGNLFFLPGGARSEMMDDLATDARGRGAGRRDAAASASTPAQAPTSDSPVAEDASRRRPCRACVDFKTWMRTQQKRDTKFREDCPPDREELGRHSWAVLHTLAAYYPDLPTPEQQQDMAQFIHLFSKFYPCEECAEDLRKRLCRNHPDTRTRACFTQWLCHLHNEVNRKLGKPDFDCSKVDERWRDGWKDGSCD
Arr AP2 block: inhibitors of beta-arrestin/AP2 binding, primary screen, biochemical, GPCR trafficking, flow cytometry; FITC-arrestin peptide / GST-AP2 beads; AP2 beta2 appendage carries R879A mutation; inhibition, % at 10 µM; 340,000 tested, 0.31% active;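 active = inhibition above a set limit, near 3 SD of compounds lacking own fluorescence, cut at about 54% in these data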;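 note: plate controls were DMSO wells for no effect and 5 µM unlabelled arrestin peptide for full effect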
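System: GST-AP2 R879A bound to glutathione beads, E. coli-expressed. Also added: 50 nM FITC-arrestin peptide. Schedule: compound with beads 12 min RT, then probe 1 h RT. Signal: bead flow cytometry, FITC channel. Read-out basis: percent response.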
PolyA inh: polyadenylation inhibitors in yeast reporter cells, primary screen, luminescence, S. cerevisiae | S. cerevisiae SKY197-pL101 polyadenylation reporter, beta-gal luminescence; efflux-impaired pdr1/pdr3 knockout yeast; score 100 = 6 SD above DMSO | activity score, % at 12 µM | 300,000 tested, 0.02% active | AID 1875, 2009;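 active = lowest replicate activity score at least 50, where 100 means six control SD above control mean; inconclusive = lowest score under 50 but half or more replicates reach 50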;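 note: yeast exposed to compound for 9 h at 30 °C; higher score means more reporter readthrough which indicates perturbed polyadenylation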
NALP1 yeast inh: NALP1 inflammasome inhibitors in reconstituted yeast, colorimetric, S. cerevisiae, triplicate retest; inhibition, % at 10 µM; S. cerevisiae NALP1/ASC/caspase-1 growth, X-gal OD620, 72 h; 280,000 tested, 0.61% active; in the data active = inhibition mostly above about 24%, no sharp cut-off; inactive = mostly below about 32%
NALP3 yeast conf: NALP3 inhibitors retested in yeast, confirmation, luminescence, single concentration | 1,300 tested, 81% active | AID 435006, 2010 | shares compounds with NLRP3 yeast inh | yeast expressing human NALP3 | inhibition, % at 10 µM; in the data active = inhibition above about 48%
Casp1 ASC ctr: CASP1-PYCARD signaling inhibition in yeast, confirmatory test, counterassay for NLRP3 inhibitor program, one-dose; yeast expressing Caspase-1-ASC, luminescence counter screen; AID 488784, 2010; 1,000 tested, 66% active; inhibition, % at 10 µM; shares compounds with NLRP3 yeast inh
NALP3 retest: NALP3 inhibitors in yeast, repeat test, confirmation, luminescence, single concentration, retest; shares compounds with NLRP3 yeast inh; yeast expressing human NALP3, luminescence read-out; inhibition, % at 10 µM; 1,000 tested, 53% active; AID 488794, 2010
Starred values were filed as active, the others as inactive. Cut-off read from the data, not from the text of the source, unless noted: active = inhibition above about 50%; inactive = the rest.

Results for Cc1ccc(NC(=O)C2CSC3(C)CCC(=O)N23)cc1S(=O)(=O)N1CCOCC1 (stereo unspecified) ?
DSG3 Ab inh: 94.4; NLRP3 yeast inh: 17.5; ALR inh: -3.2; Arr AP2 block: 24.0

What do the screens show for `CSc1ncc(C(=O)Nc2ccccc2)cn1`?
DSG3 Ab inh: 99.8; NLRP3 yeast inh: 58.8*; ALR inh: -3.2; Arr AP2 block: 7.3; PolyA inh: 14.9; NALP1 yeast inh: 11.1; NALP3 yeast conf: 72.1*; Casp1 ASC ctr: 56.6*; NALP3 retest: 54.8*

What do the screens show for `O=C1N/C(=C/c2ccc(N3CCCC3)cc2)C(=O)N1c1ccccc1`?
DSG3 Ab inh: 105.4; NLRP3 yeast inh: 11.6; ALR inh: 0.7; Arr AP2 block: 4.9; PolyA inh: -13.4; NALP1 yeast inh: 29.1

How did Cc1ccc2oc(/N=C(\N)NC(=O)C(C)(C)C)nc2c1 do in these assays?
DSG3 Ab inh: 116.0; NLRP3 yeast inh: 70.9*; ALR inh: 3.2; Arr AP2 block: 14.6; PolyA inh: -5.0; NALP1 yeast inh: 15.2; NALP3 yeast conf: 58.0*; Casp1 ASC ctr: 44.7; NALP3 retest: 46.6

How did CCSC1(SCC)N=C(N)C2(C#N)C(c3ccc(F)cc3)C12C#N (stereo unspecified) do in these assays?
DSG3 Ab inh: 105.3; NLRP3 yeast inh: 58.8*; ALR inh: 18.0; Arr AP2 block: -12.3; PolyA inh: -7.3; NALP1 yeast inh: 15.0; NALP3 yeast conf: 49.8*; Casp1 ASC ctr: 64.9*; NALP3 retest: 46.8

What do the screens show for `Cc1ccc(-c2cc(-c3ccccc3)no2)c(O)c1`?
DSG3 Ab inh: 96.9; ALR inh: -7.1; Arr AP2 block: -1.6; PolyA inh: -0.6; NALP1 yeast inh: 26.9

Results for COc1ccccc1C(=O)Nc1nnc(-c2ccco2)s1 ?
DSG3 Ab inh: 104.0; NLRP3 yeast inh: 55.5*; ALR inh: 7.8; Arr AP2 block: 0.2; PolyA inh: -21.4; NALP1 yeast inh: -6.0; NALP3 yeast conf: 57.0*; Casp1 ASC ctr: 68.1*; NALP3 retest: 54.7*

What do the screens show for `C[C@@]12CCC3[C@@](CCC4[C@@]3(C)CCC[C@@]4(C)C(=O)NCc3ccccc3)(CC1=O)C2` (stereo partly specified)?
DSG3 Ab inh: 94.2; NLRP3 yeast inh: 52.2*; ALR inh: 3.8; Arr AP2 block: 3.7; NALP3 yeast conf: 53.8*; Casp1 ASC ctr: 47.5; NALP3 retest: 45.0

Results for COc1ccc(CNC(=O)COC(=O)[C@@H]2CCCN2C(=O)c2cccs2)cc1 ?
DSG3 Ab inh: 97.3; NLRP3 yeast inh: 9.2; ALR inh: 11.1; Arr AP2 block: 6.1

What do the screens show for `CC12CC3(C)CC(C)(C1)CC(C(=O)NCc1ccccn1)(C2)C3`?
DSG3 Ab inh: 106.5; NLRP3 yeast inh: 7.5; Arr AP2 block: 37.1; PolyA inh: -1.7; NALP1 yeast inh: 11.3

How did c1ccc(-c2nc(Sc3ncnc4c3cnn4-c3ccccc3)n[nH]2)cc1 do in these assays?
NLRP3 yeast inh: 50.0; ALR inh: 63.5; PolyA inh: -16.8; NALP1 yeast inh: 4.1; NALP3 yeast conf: 69.1*

How did CC(C)(C)C1CCc2[nH]c3ccccc3c(=O)c2C1 (stereo unspecified) do in these assays?
DSG3 Ab inh: 103.7; NLRP3 yeast inh: 71.7*; ALR inh: 18.7; Arr AP2 block: -58.3; PolyA inh: -8.3; NALP1 yeast inh: -3.2; NALP3 yeast conf: 94.3*; Casp1 ASC ctr: 71.5*; NALP3 retest: 77.0*

How did O=C1NC(c2ccccc2OC(F)F)Oc2ccccc21 (stereo unspecified) do in these assays?
DSG3 Ab inh: 105.1; NLRP3 yeast inh: -6.5; ALR inh: -5.6; Arr AP2 block: 23.4; PolyA inh: 3.4; NALP1 yeast inh: -6.9

How did COc1cccc(NC(=O)c2cnc(SC)nc2)c1 do in these assays?
DSG3 Ab inh: 118.1; NLRP3 yeast inh: 69.4*; ALR inh: -10.7; Arr AP2 block: 0.1; PolyA inh: 2.4; NALP1 yeast inh: 11.2; NALP3 yeast conf: 71.7*; Casp1 ASC ctr: 68.2*; NALP3 retest: 58.2*

How did O=C1c2sc3nc4ccccc4n3c2C(=O)N1c1ccccc1Cl do in these assays?
DSG3 Ab inh: 94.1; NLRP3 yeast inh: 51.9*; ALR inh: -27.7; Arr AP2 block: 18.1; PolyA inh: -4.8; NALP1 yeast inh: 10.5; NALP3 yeast conf: 52.0*; Casp1 ASC ctr: 26.4; NALP3 retest: 26.4

What do the screens show for `CCn1c(SCC(=O)Nc2nccs2)nnc1-c1ccc(S(=O)(=O)N2CCCCCC2)cc1`?
NLRP3 yeast inh: -1.0; Arr AP2 block: -4.2; PolyA inh: -1.0; NALP1 yeast inh: 2.0

Results for CC1CCC2(CC1)SCC(=O)N2c1ccccc1 (stereo unspecified) ?
DSG3 Ab inh: 95.6; NLRP3 yeast inh: 7.3; ALR inh: 44.6; Arr AP2 block: 7.2; PolyA inh: 0.8; NALP1 yeast inh: -52.5

What do the screens show for `COc1ccc(CN(C)S(=O)(=O)c2nnc(NC(=O)c3cccc(F)c3)s2)cc1`?
NLRP3 yeast inh: 11.0; ALR inh: -6.4; Arr AP2 block: -9.1; PolyA inh: -17.6; NALP1 yeast inh: 14.6

How did CCn1c(-c2cc(-c3ccc(OC(C)C)cc3)nc3ccccc23)n[nH]c1=S do in these assays?
DSG3 Ab inh: 101.0; NLRP3 yeast inh: 54.3*; ALR inh: 7.5; Arr AP2 block: 2.9; PolyA inh: 5.0; NALP1 yeast inh: -17.0; NALP3 yeast conf: 37.1

What do the screens show for `O=C(Nc1nnc(-c2ccco2)s1)c1ccccc1`?
DSG3 Ab inh: 87.5; NLRP3 yeast inh: 53.0*; ALR inh: 16.4; Arr AP2 block: 1.9; PolyA inh: -8.2; NALP1 yeast inh: 20.2; NALP3 yeast conf: 57.5*; Casp1 ASC ctr: 57.4*; NALP3 retest: 42.0

Results for N#Cc1cnc2nc1NCCCCCCC2 ?
DSG3 Ab inh: 106.3
